Beta2AR agonist = human beta-2 adrenergic receptor agonism by FAP | Am2.2-beta2AR cells, FAP receptor internalization, flow cytometry | response, % (no concentration beside the values) | hit rate 0.43% among 340,000 | AID 504454;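 active = response above a set limit, near 3 SD of response in nonfluorescent compounds, cut at about 42% in these data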
Target sequence (P07550 whole entry, looked up): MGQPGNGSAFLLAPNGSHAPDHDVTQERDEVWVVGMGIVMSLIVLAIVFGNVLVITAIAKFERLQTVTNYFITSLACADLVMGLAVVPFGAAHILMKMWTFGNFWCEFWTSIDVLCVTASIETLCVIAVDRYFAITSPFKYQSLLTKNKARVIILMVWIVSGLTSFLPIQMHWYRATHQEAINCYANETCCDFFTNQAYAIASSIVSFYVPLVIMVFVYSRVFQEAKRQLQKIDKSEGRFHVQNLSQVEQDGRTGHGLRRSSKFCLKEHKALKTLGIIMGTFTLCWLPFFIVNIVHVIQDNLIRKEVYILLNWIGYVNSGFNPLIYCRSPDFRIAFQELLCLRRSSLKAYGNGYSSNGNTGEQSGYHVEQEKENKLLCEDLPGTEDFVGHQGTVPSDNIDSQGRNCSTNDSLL
ABHD5 PLIN5 PPI = inhibitors of human ABHD5-perilipin-5 interaction | hit rate 0.78% among 360,000 | inhibition, % at 4 µM | Split G. princeps luciferase complementation, luminescence, 4 h | Q00G26+Q8WTS1 | AID 602281;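 active = inhibition above the mean inhibition across every tested compound plus 3 SD, cut at about 22% in these data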
MC4R antagonist = blocks human MC4R cAMP signaling; P32245; MC4R-expressing cells, MTII-stimulated cAMP, LANCE TR-FRET; inhibition, % at 6.5 µM; hit rate 0.48% among 360,000;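 active = inhibition above its plate's cutoff, the mean of tested wells on that plate plus 3 SD, cut at about 29% in these data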
Target sequence (P32245 whole entry, looked up): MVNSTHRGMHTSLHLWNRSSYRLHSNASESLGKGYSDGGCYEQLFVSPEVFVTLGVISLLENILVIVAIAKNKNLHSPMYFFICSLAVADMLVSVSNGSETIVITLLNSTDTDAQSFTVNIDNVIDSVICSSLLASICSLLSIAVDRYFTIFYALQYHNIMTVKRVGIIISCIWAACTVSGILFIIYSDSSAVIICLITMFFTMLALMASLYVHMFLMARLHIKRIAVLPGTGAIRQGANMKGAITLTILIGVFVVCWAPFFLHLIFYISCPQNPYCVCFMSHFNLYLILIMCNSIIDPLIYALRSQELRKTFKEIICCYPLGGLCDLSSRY
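System: U2OS cells stably expressing human melanocortin 4 receptor (MC4R). Reagent: Melanotan II challenge after compound preincubation. Doses: 6.5 µM. Times: 30-min compound, 1-h challenge, 1-h detection, room temperature. Measured by: TR-FRET with Eu-cAMP and labeled anti-cAMP, 671 nm. Replicates: singlicate.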
PfG6PD inh = PfG6PD (Plasmodium falciparum) enzyme inhibition; PfGluPho enzyme, NADPH resazurin-diaphorase fluorescence; inhibition, % at 20 µM; hit rate 0.78% among 350,000;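 active = inhibition reaching at least a set limit at 20 µM in the primary screen, cut at about 59% in these data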
MC4R ag barr = agonists of human melanocortin 4 receptor (MC4R) beta-arrestin; P32245; activation, % at 8.9 µM; U2OS MC4R beta-arrestin complementation, luminescence; percent of melanotan II response, DMSO zero; hit rate 0.98% among 360,000;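 active = activation above a per-plate cutoff, the mean activation of sample wells on that plate plus 3 SD, cut at about 8% in these data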
ABHD5 PLIN5 conf = ABHD5-PLIN5 interaction inhibition, confirmed; shares compounds with ABHD5 PLIN5 PPI; biochemical ABHD5-PLIN5 interaction, luminescence; inhibition, % at 4 µM; hit rate 67% among 2,200; in the data active = inhibition above about 23%
HNF4 counter = active in HNF4 split-luciferase counter-screen for ABHD5-PLIN5 inhibitors | shares compounds with ABHD5 PLIN5 PPI | HNF4 dimerization, luminescence, biochemical | inhibition, % at 4 µM | hit rate 77% among 2,200 | AID 651674;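 active = mean inhibition across replicate wells exceeding the computed hit threshold, cut at about 13% in these data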;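 note: light from luciferase halves that rejoin when HNF4 fusion proteins dimerize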
Large screens that a line does not name were inactive (follow-up assays come after a bar, where shown). Sampled rows, rich in hits. Any-hit rate of the full collection: about 3%.

Cc1c(C(=O)c2no[n+]([O-])c2C(=O)c2cnn(C)c2C)cnn1C	ABHD5 PLIN5 PPI 29 | ABHD5 PLIN5 conf 58 | HNF4 counter 74
O=C1NC(=Nc2ccc(O)cc2)S/C1=C\C=C\c1ccco1	ABHD5 PLIN5 PPI 33.1 | ABHD5 PLIN5 conf 27.2 | HNF4 counter 44.7
O=C(O)c1cccc2c1Cc1cc(Cl)ccc1-2	none
CN(C)c1ccc(N=Nc2nc3ccccc3n2C)cc1	ABHD5 PLIN5 PPI 34 | ABHD5 PLIN5 conf 26 | HNF4 counter 46
CC(Oc1ccc(Br)cc1)C(=O)Nc1cc(Cl)ccc1N1CCN(C)CC1 (configuration not stated)	none
COC(=O)CC1SC(=O)NC1=O (configuration not stated)	ABHD5 PLIN5 PPI 39 | ABHD5 PLIN5 conf inactive | HNF4 counter inactive
Cc1ccc(C2(c3ccccc3)NC(=O)N(CC(=O)N3CC(=O)Nc4ccccc43)C2=O)cc1C (configuration not stated)	none
CCCOc1ccc(-c2c(C(=O)N/N=C(\C)c3ccncc3)nnn2-c2nonc2N)cc1	none
CCOC(=O)CSc1nnc(NCC(=O)OC)c(=O)[nH]1	ABHD5 PLIN5 PPI 25.9 | ABHD5 PLIN5 conf 41.5 | HNF4 counter 79.5
Cc1nc(SCC(=O)N(C)Cc2ccco2)c2c(C)c(C)sc2n1	ABHD5 PLIN5 PPI 32.4 | ABHD5 PLIN5 conf inactive | HNF4 counter 22.2
Cc1cc(C(=O)N2CCCC(C)(C(=O)NS(=O)(=O)C3CC3)C2)nn1C(C)(C)C (configuration not stated)	none (no result: Beta2AR agonist, PfG6PD inh)
CC(C)(C)c1ccc(C(=O)CC(Sc2ccc(Cl)cc2)C(=O)O)cc1 (configuration not stated)	ABHD5 PLIN5 PPI 85.5 | ABHD5 PLIN5 conf 54.4 | HNF4 counter 97.5
C=C1C(=O)O[C@H]2C[C@H]1[C@@H](OC(C)=O)C/C(C)=C/CC/C(C)=C\CC[C@]2(C)O	ABHD5 PLIN5 PPI 71 | ABHD5 PLIN5 conf 88 | HNF4 counter 64
O=C1N(Cc2ccccc2)c2ccccc2OC1(F)F	none (no result: Beta2AR agonist, PfG6PD inh)
COc1ccccc1N(CN1C(=O)c2ccccc2C1=O)C(=O)c1cccc(C)c1	none
CC1CC(C)CN(C(=O)c2ccc(-c3ccc([N+](=O)[O-])cc3)o2)C1 (configuration not stated)	ABHD5 PLIN5 PPI 28 | ABHD5 PLIN5 conf inactive | HNF4 counter inactive
O=C(COc1ccc(F)cc1F)N1CCCCCCC1	none
CC1=NOC(=O)/C1=C\c1ccc(-c2ccc(Br)cc2)o1	Beta2AR agonist 83, ABHD5 PLIN5 PPI 38 | ABHD5 PLIN5 conf 93 | HNF4 counter 106
O=C(COc1cccc(Cl)c1)Nc1ccccc1N1CCCCC1	none
COc1ccc(CN2CCN(CCCc3ccccc3)C(CCO)C2)c(OC)c1 (configuration not stated)	none
CC/C(O)=C1\C(=O)CC(c2ccccc2)CC1=NC(C)C (configuration not stated)	none
Cc1ccc(S(=O)(=O)N2CCN(C(=O)CC(C)n3nc(C)c(Cl)c3C)CC2)cc1C (configuration not stated)	none
CCOC(=O)COc1ccc(Br)cc1/C=C/c1[nH]c(=O)[nH]c(=O)c1[N+](=O)[O-]	ABHD5 PLIN5 PPI 65 | ABHD5 PLIN5 conf 76 | HNF4 counter 85
O=c1c2ccccc2sc2ccc(C#CC3(O)CCCCC3)cc12	none
Cc1cc(Br)cn2c(Cc3ccccc3)c(-c3ccco3)nc12	ABHD5 PLIN5 PPI 29.9 (no result: Beta2AR agonist, MC4R antagonist, PfG6PD inh, MC4R ag barr) | ABHD5 PLIN5 conf 29.7 | HNF4 counter 45.0
CC(=O)c1cccc(N(C(=O)CNC(=O)c2ccco2)C(C(=O)NC2CCCC2)c2ccco2)c1 (configuration not stated)	none
N#Cc1ccc(/C=C/C(=O)c2cccnc2)cc1	ABHD5 PLIN5 PPI 81.8 | ABHD5 PLIN5 conf 92.2 | HNF4 counter 95.8
CCN1CCN(C(=O)c2cc(-c3cccnc3)nc3ccc(Br)cc23)CC1	none
CSc1ccc(/C=C2\CCn3c2nc2cc(C(=O)O)ccc2c3=O)cc1	none
Cc1ccc(S(=O)(=O)NCCC(=O)NC2CC2)cc1	none
CC(=O)Oc1ccc(N2C(=O)C3C4C=CC(CO)(O4)C3C2=O)cc1 (configuration not stated)	ABHD5 PLIN5 PPI 26 | ABHD5 PLIN5 conf inactive | HNF4 counter 67
Cc1ccc(N/C=C(\C2OC(=O)c3ccccc32)[N+](=O)[O-])c(C)c1 (configuration not stated)	ABHD5 PLIN5 PPI 54 | ABHD5 PLIN5 conf inactive | HNF4 counter 34
O=C1C(=O)C(Cl)=C(Cl)C(Cl)=C1Cl	ABHD5 PLIN5 PPI 27.0 (no result: Beta2AR agonist, MC4R antagonist, PfG6PD inh, MC4R ag barr) | ABHD5 PLIN5 conf 51.4 | HNF4 counter 29.0
Cc1csc(N=Nc2ccc(N(C)C)cc2)[n+]1[O-]	ABHD5 PLIN5 PPI 28.7 (no result: Beta2AR agonist) | ABHD5 PLIN5 conf 26.4 | HNF4 counter 31.6
O=C(/C=C/c1ccccc1Cl)c1ccccc(=O)c1O	ABHD5 PLIN5 PPI 33.4 | ABHD5 PLIN5 conf 59.2 | HNF4 counter 43.5
Cc1ccccc1NC(=O)c1c(C)[nH]c(=S)c(C#N)c1-c1ccco1	none
Cc1ccc2oc(C(=O)N(Cc3ccccc3)C3CCS(=O)(=O)C3)c(C)c2c1 (configuration not stated)	none
CCCCN(C)c1nc(-c2ccco2)c2c(c1C#N)CC(C)(C)OC2	ABHD5 PLIN5 PPI 28 | ABHD5 PLIN5 conf 54 | HNF4 counter 79
O=C(/C=C/c1ccccc1)CC(O)(c1ccccc1)C(F)(F)F (configuration not stated)	ABHD5 PLIN5 PPI 81.3 | ABHD5 PLIN5 conf 98.7 | HNF4 counter 89.3
O=C(c1ccccc1)C1Oc2ccccc2C2CC(c3cccs3)=NN12 (configuration not stated)	none
Cc1ccc(SC(CC(=O)c2ccc(F)cc2)C(=O)O)cc1 (configuration not stated)	ABHD5 PLIN5 PPI 84.4 | ABHD5 PLIN5 conf 24.3 | HNF4 counter 70.3
O=C(OCn1ncc(Cl)c(Cl)c1=O)c1cccc(C(F)(F)F)c1	none
Fc1cccc(-c2cncc(N3CCN(CCN4CCCC4)CC3)n2)c1	none (no result: Beta2AR agonist, PfG6PD inh)
CCOC(=O)C1CCN(S(=O)(=O)c2cccc3nonc23)CC1	none
O=[N+]([O-])c1ccc(N2CCc3ccccc3C2)nc1	ABHD5 PLIN5 PPI 33 | ABHD5 PLIN5 conf inactive | HNF4 counter 20
O=C(CSc1nc(-c2ccccc2)cc(C(F)(F)F)n1)N1CCOCC1	none
COCCNC(=O)c1cc(-c2ccccc2)sc1N	ABHD5 PLIN5 PPI 27.9 (no result: Beta2AR agonist, MC4R antagonist, PfG6PD inh, MC4R ag barr) | ABHD5 PLIN5 conf inactive | HNF4 counter inactive
CCSc1ccc([C@@H]2[C@@H]3C(=O)N(CC)C(=O)[C@@H]3[C@]3(C(=O)OC)CCCN23)cc1	none

Screening results as filed in PubChem.
